In ChEMBL document CHEMBL1759952, “Synthesis and anticancer activities of some novel 2-(benzo[d]thiazol-2-yl)-8-substituted-2H-pyrazolo[4,3-c]quinolin-3(5H)-ones” (Eur J Med Chem, 2011):
In brackets after ≈: the same amount, converted by molar mass.

What was measured:
MDA-MB-435 = assay: Cytotoxicity against human MDA-MB-435 cells for 72 hrs by MTT assay; type: functional, cell-based; conditions: MDA-MB-435, 72 h
Summary of the method: (§1)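 Cells kept in RPMI 1640 with 10% fetal bovine serum, 2 mM glutamine, 100 U/mL penicillin and streptomycin, at 37 °C under 5% CO₂. Compounds were dissolved in DMSO and diluted with water to 1 mg/mL, then incubated with cells for 72 h. Growth was read by MTT, with doxorubicin as positive control. IC₅₀ is the concentration giving 50% growth inhibition, in triplicate.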

HL-60 = assay: Cytotoxicity against human HL60 cells for 72 hrs by MTT assay; type: functional, cell-based; conditions: HL-60, 72 h; summary of the method: as §1
HCT-8 = assay: Cytotoxicity against human HCT8 cells for 72 hrs by MTT assay; type: functional, cell-based; conditions: HCT-8, 72 h; summary of the method: as §1
SF-295 = assay: Cytotoxicity against human SF295 cells for 72 hrs by MTT assay; type: functional, cell-based; conditions: SF-295, 72 h; summary of the method: as §1
[1] = Toxicity against mouse erythrocytes assessed as hemolysis after 30 mins by spectrometric analysis; type: cell-based, Erythrocyte
Summary of the method: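 Used a 2% mouse erythrocyte suspension in 0.85% NaCl with 10 mM CaCl₂. Compounds (DMSO stock diluted in water) were tested across a graded range, 30 min at room temperature, then centrifuged. Released hemoglobin in the supernatant was read at 540 nm. DMSO was the negative control and 1% Triton X-100 the positive control. EC₅₀ = effective concentration.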

O=c1c2c[nH]c3ccc(Br)cc3c-2nn1-c1nc2ccccc2s1
IC50 (MDA-MB-435): 1.6 µg/mL (≈ 4.03 µM) | IC50 (HL-60): 3 µg/mL (≈ 7.55 µM) | IC50 (HCT-8): > 5 µg/mL | IC50 (SF-295): 4.1 µg/mL (≈ 10.3 µM) | EC50 at 30 min [1]: > 250 µg/mL

COc1cccc2c1C(=O)c1c(O)c3c(c(O)c1C2=O)C[C@@](O)(C(=O)CO)C[C@@H]3O[C@H]1C[C@H](N)[C@H](O)[C@H](C)O1 [DOXORUBICIN]
IC50 (MDA-MB-435): 0.69 µg/mL (≈ 1.27 µM) | IC50 (HL-60): 0.03 µg/mL (≈ 0.0552 µM) | IC50 (HCT-8): 0.06 µg/mL (≈ 0.11 µM)

O=c1c2c[nH]c3ccccc3c-2nn1-c1nc2ccccc2s1
IC50 (MDA-MB-435): > 5 µg/mL | IC50 (HL-60): > 5 µg/mL | IC50 (HCT-8): > 5 µg/mL | IC50 (SF-295): > 5 µg/mL | EC50 at 30 min [1]: > 250 µg/mL

Cc1ccc2[nH]cc3c(=O)n(-c4nc5ccccc5s4)nc-3c2c1
IC50 (MDA-MB-435): 2.3 µg/mL (≈ 6.92 µM) | IC50 (HL-60): > 5 µg/mL | IC50 (HCT-8): 4.1 µg/mL (≈ 12.3 µM) | IC50 (SF-295): 4.5 µg/mL (≈ 13.5 µM) | EC50 at 30 min [1]: > 250 µg/mL

O=c1c2c[nH]c3ccc(Cl)cc3c-2nn1-c1nc2ccccc2s1
IC50 (MDA-MB-435): > 5 µg/mL | IC50 (HL-60): > 5 µg/mL | IC50 (HCT-8): > 5 µg/mL | IC50 (SF-295): > 5 µg/mL | EC50 at 30 min [1]: > 250 µg/mL

COc1ccc2[nH]cc3c(=O)n(-c4nc5ccccc5s4)nc-3c2c1
IC50 (MDA-MB-435): > 5 µg/mL | IC50 (HL-60): > 5 µg/mL | IC50 (HCT-8): > 5 µg/mL | IC50 (SF-295): > 5 µg/mL | EC50 at 30 min [1]: > 250 µg/mL

O=c1c2c[nH]c3ccc([N+](=O)[O-])cc3c-2nn1-c1nc2ccccc2s1
IC50 (MDA-MB-435): > 5 µg/mL | IC50 (HL-60): > 5 µg/mL | IC50 (HCT-8): > 5 µg/mL | IC50 (SF-295): > 5 µg/mL | EC50 at 30 min [1]: > 250 µg/mL

O=c1c2c[nH]c3ccc(F)cc3c-2nn1-c1nc2ccccc2s1
IC50 (MDA-MB-435): > 5 µg/mL | IC50 (HL-60): > 5 µg/mL | IC50 (HCT-8): > 5 µg/mL | IC50 (SF-295): > 5 µg/mL | EC50 at 30 min [1]: > 250 µg/mL
